# Source: PubChem
# Sampled rows, rich in hits. Any-hit rate of the full collection: about 1.3%.
# GSK3beta inhib: inhibitors of human GSK3beta kinase. P49841. GST-GSK3beta kinase, ADP-Glo luminescence, 60 min; hits give low values. activity score (negative = inhibition), % at 10 µM. 300,000 tested, 0.038% active;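 active means more than half of replicate wells score below -50%, meaning over 50% inhibition versus plate controls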;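 further: 0% = median DMSO wells and -100% = median GW8510 positive control wells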
#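 Test system – GST-tagged human GSK3beta kinase, cell-free · Incubation – 60 min enzyme reaction, room temperature · Signal – ADP-Glo luminescence · Also added – peptide substrate and ATP at 25 µM · Controls – DMSO neutral wells and GW8510 at 20 µM as positive · Buffer or medium – Tris/MgCl2 kinase buffer · Measure – Luminescence-derived activity versus plate DMSO and GW8510 wells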
# Lipid droplet: hepatic lipid droplet formation modulation; inhibition, % at 6.5 µM; AID 1656; AML12 mouse hepatocytes, oleate lipid droplets, BODIPY imaging; 240,000 tested, 0.4% active;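 active means lipid droplet intensity inhibited by at least 50%, with more than 500 cells counted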
#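 Test system: AML12 mouse liver cells; schedule: overnight exposure; technique: high-content imaging of BODIPY-stained droplets and DAPI nuclei; read-out: % inhibition of corrected integrated BODIPY droplet signal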
# GSK3A inh: inhibitors of human GSK-3 alpha kinase. ADP-Glo luminescence, 60 min. AID 2650. inhibition, % at 10 µM. 320,000 tested, 0.1% active;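 active means more than half of replicates show inhibition above 20%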;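 further: GST-tagged GSK-3 alpha with peptide substrate and 25 µM ATP; 0% = DMSO neutral wells and 100% = GW8510 positive control wells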
# TAG inh: triacylglycerol accumulation inhibition | inhibition, % at 12.5 µM | 230,000 tested, 0.66% active | H9c2 cells, Nile Red lipid (TAG) fluorescence; cells loaded with 200 µM oleic acid;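 active means pattern-corrected inhibition of lipid staining of at least 50% with the nuclear-stain viability signal not falling by more than 50%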;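 further: 0% = DMSO wells and 100% = triacsin C control wells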
# STK33 inh: blocks human STK33 kinase activity | inhibition, % at 10 µM | AID 2661 | purified STK33, MBP phosphorylation, ADP-Glo luminescence | Q9BYT3 | 320,000 tested, 0.073% active;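 active means inhibition at or above 25%, using the most active replicate where run in duplicate; inactive means inhibition below 25%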
# Target sequence (Q9BYT3 whole entry, looked up): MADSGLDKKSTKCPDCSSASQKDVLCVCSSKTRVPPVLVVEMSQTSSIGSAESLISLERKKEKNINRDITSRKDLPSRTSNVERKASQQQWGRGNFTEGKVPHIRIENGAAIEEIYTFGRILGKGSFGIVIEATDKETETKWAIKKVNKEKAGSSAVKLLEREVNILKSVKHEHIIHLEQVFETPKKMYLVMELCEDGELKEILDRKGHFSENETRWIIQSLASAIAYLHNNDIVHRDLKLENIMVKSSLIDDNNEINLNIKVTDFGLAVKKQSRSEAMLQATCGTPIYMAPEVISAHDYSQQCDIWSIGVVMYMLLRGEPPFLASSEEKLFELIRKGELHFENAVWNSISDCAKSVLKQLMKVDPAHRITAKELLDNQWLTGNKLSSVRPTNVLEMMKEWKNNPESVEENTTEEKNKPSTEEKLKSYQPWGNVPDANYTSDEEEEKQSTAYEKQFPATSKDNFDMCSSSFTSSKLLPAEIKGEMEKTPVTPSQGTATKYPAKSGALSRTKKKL
# LANA-H2B inh: blocks KSHV LANA binding to histone H2A/H2B; Q9QR71; 320,000 tested, 0.6% active; AID 2629; inhibition, % (no concentration beside the values); cell-free LANA-H2A/H2B peptide, fluorescence polarization; in the data active means inhibition mostly above about 10%, no sharp cut-off; inactive means mostly below about 6.7%
# Hep lipid conf: hepatic lipid droplet formation inhibition, confirmed | shares compounds with Lipid droplet | AML12 mouse hepatocytes, BODIPY lipid droplet imaging; droplets induced with 100 µM oleic acid | inhibition, % at 5.2 µM | 870 tested, 65% active;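 active means inhibition of lipid droplet metric at least 50%, with more than 300 cells in each of four replicates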;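 further: plate controls were DMSO with oleic acid for no effect and 5 µM Triacsin-C for full effect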
# AML12 tox img: toxic to AML12 mouse hepatocytes in counter-screen; shares compounds with Lipid droplet; DAPI nuclear morphology cytotoxicity imaging; hits give high values; cells fed 100 µM oleate overnight; z-score at 5 µM; 870 tested, 3% active; AID 463200; in the data active means z-score above about 6.3;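 further: compound exposure lasted overnight at 37 °C before fixation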
# AML12 tox conf: confirmation of cytotoxicity in AML12 mouse hepatocytes | shares compounds with Lipid droplet | AML12 mouse hepatocyte viability, ATP luminescence; cells loaded with 100 µM oleic acid | cytotoxicity, % at 50 µM | 530 tested, under 10 active | AID 463219;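 active means cytotoxicity above 50% in each of four replicates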;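 further: compound exposure lasted overnight at 37 °C before the ATP read; 0% = DMSO-treated cells and 100% = wells with no cells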
# * hit, by the source's call; . = no result shown.
SMILES,GSK3beta inhib,Lipid droplet,GSK3A inh,TAG inh,STK33 inh,LANA-H2B inh,Hep lipid conf,AML12 tox img,AML12 tox conf
Cc1ccc2nc(=O)c(NNc3ccccc3)cnc2c1,-5,52*,2,.,-2,1,59,3.8,46
CCOc1ccc(C(=O)NCC(=O)NCCOc2ccc(C)cc2)cc1,2,-8,-1,-2,0,-5,.,.,.
COc1ccc(C2CC(c3cccc(OC)c3)n3nc(N)nc3N2)cc1 (centres undefined),2,-21,.,.,-1,2,.,.,.
CC(C)c1cc(C(=O)N2CCCC(CCC(=O)NCc3ccccc3F)C2)n(C)n1 (centres undefined),1,51*,-7,-14,-1,0,-14,0.48,.
CCCCN(CCCNC(=O)CN1C(=O)COc2ccccc21)c1ccccc1,1,53*,-1,.,0,3,103*,-0.38,4
CCCN1C(=O)/C(=C/c2c(N3CCNC(=O)C3CC(=O)OCC)nc3c(C)cccn3c2=O)SC1=S (centres undefined),0,74*,-1,-40,0,-19,58*,0.065,.
CCCNC(=O)COC(=O)/C=C/c1ccc(C)o1,-2,21,-1,-8,-1,3,.,.,.
CCCOc1ccc(C2=NNC(c3cccs3)=Nc3ccc(OC)cc32)cc1,-1,52*,-1,10,-1,0,50,0.17,.
O=C(c1cnn2c1NC(c1ccc(Br)cc1)CC2C(F)(F)F)N1CCN2CCCC2C1 (centres undefined),1,.,-1,.,-1,4,.,.,.
Cn1c(=O)c(=O)n(C)c2cc(S(=O)(=O)N3CCCCCC3)ccc21,2,.,-1,.,-3,5,.,.,.
CC1CN(C(=O)/C(=C/c2ccco2)NC(=O)c2ccccc2)CC(C)O1 (centres undefined),1,29,0,.,0,-1,.,.,.
Cc1nc(C(=O)Nc2ccccc2)sc1C1(C)CC(c2cccnc2)=NO1 (centres undefined),4,13,-2,.,-1,0,.,.,.
CC1(C(=O)NCCc2ccccc2)Cc2c(-c3cccc(C(N)=O)c3)ccnc2O1 (centres undefined),.,.,.,23,.,.,.,.,.
C=C(C)C1CC=C(C)/C(=N/Nc2ccccc2[N+](=O)[O-])C1 (centres undefined),1,78*,-1,.,-1,-2,115*,-0.4,3
CCOc1ccc(CCNC(=O)COC(=O)/C=C/c2ccc(C)o2)cc1OCC,-1,59*,-2,43,1,5,91*,-0.68,10
CCCCc1ccc(NC(=O)CSc2nnc(C)c(=O)n2N)cc1,-1,81*,0,45,-1,-5,106*,0.44,21
COc1ccc(/C=C(\C#N)C(=O)N=CN(C)C)cc1,0,4,.,-10,0,11,.,.,.
Cc1ccc(C(C(=O)NC2CCCC2)N(Cc2ccco2)C(=O)CCC(=O)Nc2cc(C)on2)cc1 (centres undefined),-4,20,2,35,1,-1,.,.,.
CCOc1ccc(CCNC(=O)C2CC=CCC2C(=O)OC(C)C)cc1OCC (centres undefined),-4,114*,-1,.,0,1,106*,0.38,13
CCOc1ccc(CCNC(=O)c2cccs2)cc1OCC,6,76*,-4,.,-2,-3,100*,-0.45,8
O=C(c1nn2c(C(F)(F)F)cc(-c3cccs3)nc2c1Br)N1CCCc2ccccc21,-2,60*,-3,.,-1,-3,101*,-1.2,27
Cc1ccc(OC(C)C(=O)Nc2ccc3c(c2)n(C)c(=O)n3C)cc1C (centres undefined),2,-2,1,.,0,3,.,.,.
Cc1ccc(NC(=O)CSc2nc3ccccc3c3nc(CCn4cncc4C)nn23)c(C)c1,1,16,.,.,.,.,.,.,.
CCOC(=O)C1=C(C)c2ccccc2N(C(=O)OC)C1(C)C(=O)OCC (centres undefined),.,.,.,-8,.,.,.,.,.
COc1ccc(Cl)cc1CNCCCSc1ncccn1,0,50*,3,7,1,1,20,0.24,.
SMILES,GSK3beta inhib,Lipid droplet,GSK3A inh,TAG inh,STK33 inh,LANA-H2B inh,Hep lipid conf,AML12 tox img,AML12 tox conf
CSc1ccc(NC(=O)N2CCC(C(=O)c3ccc(F)cc3)CC2)cc1,2,71*,2,.,-1,6,96*,0.49,19
COc1ccc(CCN(C)C2CCCN(C(=O)Cn3cccn3)C2)cc1OC (centres undefined),7,-18,-2,.,-1,-1,.,.,.
CC1(C)Cc2c(c(N3CCOCC3)nc3sc(-c4ccc(C(=O)O)o4)c(N)c23)CO1,1,3,0,22,0,1,.,.,.
Cc1cc(OC(C)C(=O)NCc2ccccn2)c2c(C)c(Cc3ccccc3)c(=O)oc2c1 (centres undefined),-1,-2,-1,.,-1,-4,.,.,.
COc1ccc(C)cc1S(=O)(=O)N(CC(=O)Nc1cc([N+](=O)[O-])ccc1C)c1ccc(C)c(C)c1,3,51*,0,.,0,3,57,-0.35,14
N#Cc1c(-c2ccccc2)c(-c2ccccc2)nn(CC(=O)NNC(=O)Nc2ccccc2)c1=O,1,.,0,12,3,-4,.,.,.
CS(=O)(=O)N(CC(=O)Nc1cccc(Br)c1)Cc1ccccc1,-2,52*,-1,.,-15,3,84*,-0.59,25
C=CCN(C(=O)c1csnn1)C(C(=O)NCc1ccccc1)c1ccccc1F (centres undefined),-5,51*,0,.,-2,3,56,0.49,2
CC(C)Oc1ccc(C(=O)OC(C)C(=O)NC2CCCCC2C)cc1 (centres undefined),1,52*,-1,20,8,0,102*,0.7,12
CCOc1ccc(NC(=O)CCSc2nc3c(c(CC)c2C#N)C(=O)CC(C)(C)C3)cc1,2,55*,-1,-15,0,17,86*,-0.055,2
CCOC(=O)c1ccc(S(=O)(=O)Nc2cc(C(C)(C)C)no2)cc1,-14,-3,-6,.,-3,-5,.,.,.
CCC(CO)n1c(SCc2cc([N+](=O)[O-])cc3c2OCOC3)nc2ccccc2c1=O (centres undefined),-1,-5,-4,.,0,-2,.,.,.
